This is a sample that favours compounds with a hit; in the whole collection about 3% have one here.
Yeast growth inh = yeast BB579 growth reduction in restrictive medium. S. cerevisiae BB579 growth, OD615, 48 h. inhibition, % at 10 µM. actives 0.51% (n = 140,000);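 active = inhibition above a set limit, 3 SD over the mean compound inhibition, cut at about 44% in these data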
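Assay system: S. cerevisiae DeaD strain BB579 yeast. Medium: CSMM-D restrictive synthetic medium containing dextrose (glucose). Times: 4 h cell preincubation, 48 h compound exposure, 30 °C humidified. Signal: OD615 turbidity measurement. Benchmarks: positive control amphotericin B 10 µg/mL.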
RAM network inh = yeast RAM network inhibition | S. cerevisiae dse1pr::URA3 reporter, 5-FOA growth OD615, 2 d; analog-sensitive cbk1-as2 kinase mutant strain | inhibition, % at 50 µM | actives 1.8% (n = 190,000);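 active = inhibition above a set limit, 3 SD over mean compound inhibition, cut at about 8.4% in these data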;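 also: inhibition rescues growth on 5-FOA so higher OD means more RAM inhibition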
Yeast lifespan up = extends the lifespan of yeast | inhibition of the nicotinamide effect, % at 10 µM | AID 775 | S. cerevisiae growth with nicotinamide, OD615; deaD strain in restrictive glucose medium | actives 0.68% (n = 130,000);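 active = inhibition above a set limit, placed 3 SD over the median of all compounds, cut at about 26% in these data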
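Measured by: optical density (absorbance) at 615 nm; System: modified budding yeast, DeaD strain; Medium: restrictive CSMM-D dextrose medium; Timing: 4 h preincubation then 48 h treatment at 30 °C.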
Insulin prom inh = TRM-6 insulin promoter activity inhibition; TRM-6 cells, insulin promoter-eGFP reporter, imaging; reporter expression induced with tamoxifen; inhibition, % at 2 µM; actives 0.9% (n = 130,000); AID 1273;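 active = inhibition above the mean plus 3 SD, with well images judged a real hit on visual review, cut at about 60% in these data, passing the limit was not always enough; inconclusive = inhibition over the cutoff but images rejected on review; inactive = inhibition not above the cutoff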
Ins promoter up = MIN6 insulin promoter up-regulation; MIN6 insulin promoter-GFP reporter, high-content imaging; hits give high values; actives 0.3% (n = 190,000); z-score at 5 µM;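 active = z-score above 3 at 5 µM with at least 500 cells counted in the well; inconclusive = wells under 500 cells, flagged as cytotoxic or low count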
A number is an active result; . = inactive; ? = inconclusive; / = not tested or not shown.

SMILES	Yeast growth inh	RAM network inh	Yeast lifespan up	Insulin prom inh	Ins promoter up
O=C(O)CCS(=O)(=O)c1nc(-c2cccs2)cc(C(F)(F)F)n1	.	.	.	.	.
Cc1ccc(NC(=S)NNC(=O)c2ccccc2O)c(C)c1	/	.	/	/	.
C=CCn1c(=O)c(C(=O)Nc2cccnc2)c(O)c2ccccc21	.	.	/	.	/
COc1ccc(N2Cc3cccc(C(=O)O)c3C2=O)cc1	.	.	29	/	.
O=c1cc(O)c2c(=O)n(-c3ccccc3)c3c(c2o1)CCCCC3	.	.	78	.	.
Cc1ccccc1OCCNc1cc(N2CCN(CCO)CC2)ccc1[N+](=O)[O-]	.	.	.	.	.
O=c1c2ccccc2nc(SCc2cccc(F)c2)n1C1CCCC1	.	11	.	/	.
Cc1ccc(C(=O)N/C(=C\c2ccccc2)C(=O)OCc2ccccc2)cc1	.	9.5	.	/	.
O=C(Nc1ccc(C2CCCCC2)cc1)C1CCCN(c2ncccn2)C1 (stereo not given)	/	/	/	/	3.77
CC1OC23CCCCC2C(C#N)(C(=N)O3)C1(C#N)C#N (stereo not given)	.	.	/	77	.
Cc1cc(C)n(C(=O)CCC2COc3ccccc3O2)n1 (stereo not given)	.	.	.	.	3.53
CNC(=O)c1ccc(NC(=O)/C=C/c2cccc(F)c2)cc1	/	.	/	.	.
COc1ccc(NC(=O)COC(=O)C2CC3C=CC2C3)cc1 (stereo not given)	/	.	/	79.0	.
COc1cccc(C(=O)NCc2ccc3c(c2)cc(C)n3C)c1	/	10	/	.	.
CN(c1ccccc1)S(=O)(=O)c1cc(C(=O)OCC(N)=O)ccc1Cl	/	.	/	/	.
Cc1ccc(C(=O)ON=C2CCN(c3ccc([N+](=O)[O-])cc3)CC2)cc1	.	.	.	/	.
Cc1ccccc1CSCCNC(=O)Nc1ccccc1	/	.	/	.	.
CCOC(=O)N1CCN(c2cc(NCCC(=O)O)c3c4c(onc24)-c2ccccc2C3=O)CC1	.	9.4	.	/	.
CCNC(=O)N1CCN(C(=O)NCC)CC1	/	.	/	/	.
COn1c(SCC(N)=O)nc2ccccc2c1=O	.	.	.	/	/
Cc1ccc(OC(=O)C2c3ccccc3Oc3ccccc32)cc1C	.	.	.	.	.
CCC1CC(C)(C(=O)Nc2ccc(S(N)(=O)=O)cc2)OC1=O (stereo not given)	.	.	49	/	/
CCCc1cc(C(N)=O)c(NC(=O)c2ccoc2C)s1	.	.	.	76.0	.
NS(=O)(=O)c1ccc(Oc2ccc(S(N)(=O)=O)cc2)cc1	/	.	/	.	.
O=C(CC1C(=O)NCCN1Cc1ccc(F)cc1)NCCCn1cccn1 (stereo not given)	/	.	/	/	/
SMILES	Yeast growth inh	RAM network inh	Yeast lifespan up	Insulin prom inh	Ins promoter up
CC(C)(C)c1nnc(N/N=C/c2cc(Br)ccc2O)n(N)c1=O	53	.	.	.	.
N=c1c2ccccc2nnn1-c1cccc(C(F)(F)F)c1	/	.	/	.	/
CCOC(=O)C1=C(N)OC2=C(C(=O)CCC2)C1c1sccc1C (stereo not given)	.	.	47.4	/	.
CC(C1CC1)N(Cc1ccccc1)C(=S)Nc1ccccc1Cl (stereo not given)	/	8.6	/	/	.
N#CCSc1nc2ccccc2c(=O)n1C1CCCCC1	/	.	/	.	/
Cc1ccc(C(=O)c2no[n+]([O-])c2C(=O)c2ccc(C)cc2)cc1	.	.	27	.	.
N#Cc1cnn2ccn(C3OC(CO)C(O)C3O)c12 (stereo not given)	/	/	/	/	.
C/C(=N\NC(=O)C1(C)NC(C)(C)Cc2ccccc21)c1ccccc1 (stereo not given)	/	.	/	/	.
CCN(CCO)C(=O)C12CCC(C)(C(=O)C1)C2(C)C (stereo not given)	.	.	68	.	.
CCOC(=O)C1CCN(CC(=O)Nc2c(C(=O)OC)[nH]c3cccc(Cl)c23)CC1	.	.	.	.	.
O=S(=O)(c1ccc(F)c2ccccc12)N1CCCCC1	.	8.9	.	.	.
Cc1cc(C)nc(NS(=O)(=O)c2ccc(NC(=O)c3ccc4c(c3)OCCO4)cc2)n1	/	.	/	.	.
CCOC(=O)C1(C)C=C(Nc2ccc(C)cc2)C(=O)N1c1ccc(C)cc1 (stereo not given)	/	.	/	70.4	.
